Results published in ChEMBL document CHEMBL1122501, “Potential antiatherosclerotic agents. 2. (Aralkylamino)- and (alkylamino) benzoic acid analogues of cetaben” (1983).

Tests used:
[1] = test system: Rattus norvegicus; test: In vivo Sterol lowering activity at dose as 0.01 % of the diet.; type: functional
Outline: (§1)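 Male CFE or CD-1 Sprague-Dawley rats, 140-150 g; 8 per control group, 4 per test group. Compound mixed into ground chow (w/w) via MeOH-CHCl3 (1:3) solution, solvent evaporated; controls got solvent-treated chow. Fed ad libitum 5 days, food intake monitored, killed fed and bled. Serum sterols and triglycerides by adapted autoanalyzer methods; mean percent of control, Student's t test.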

[2] = test system: Rattus norvegicus; test: In vivo triglyceride lowering activity, dosed at 0.01 % of the diet.; type: functional; outline: as §1
[3] = molecular target: T1, Sterol O-acyltransferase 1 (Rattus norvegicus) (UniProt O70536); test: In vitro inhibitory activity against acyl coenzyme A:cholesterol acyltransferase (ACAT); design: concentration or dose not given beside the values; conditions: concentration not given here
T1 sequence (whole entry): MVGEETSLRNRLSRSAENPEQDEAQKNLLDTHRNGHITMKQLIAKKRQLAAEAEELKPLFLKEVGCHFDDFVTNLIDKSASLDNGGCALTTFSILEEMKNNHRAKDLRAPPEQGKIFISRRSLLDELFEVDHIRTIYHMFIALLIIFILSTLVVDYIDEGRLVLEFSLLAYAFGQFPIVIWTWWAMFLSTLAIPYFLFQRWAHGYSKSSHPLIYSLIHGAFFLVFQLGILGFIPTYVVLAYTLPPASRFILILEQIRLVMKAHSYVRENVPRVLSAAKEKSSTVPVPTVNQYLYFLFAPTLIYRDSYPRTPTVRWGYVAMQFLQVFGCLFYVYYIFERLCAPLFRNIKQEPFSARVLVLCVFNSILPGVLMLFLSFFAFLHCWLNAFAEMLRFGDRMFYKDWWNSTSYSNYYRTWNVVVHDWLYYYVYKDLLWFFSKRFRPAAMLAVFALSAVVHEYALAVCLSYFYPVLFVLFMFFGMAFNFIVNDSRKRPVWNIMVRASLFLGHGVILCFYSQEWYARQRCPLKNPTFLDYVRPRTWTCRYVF
Outline: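 ACAT enzyme from rat adrenal homogenate in 0.2 M KH2PO4 buffer pH 7.4, 1000g 15 min 5 °C supernatant (microsomal fraction). Supernatant + BSA (50 mg/mL) + compound at final 5.2 μg/mL + buffer preincubated 10 min 37 °C; [14C]oleoyl-CoA (0.4 μCi) added, 30 min 37 °C. Lipids extracted, TLC; cholesteryl ester zone counted. Mean % inhibition vs no-compound control; Student's t test.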

[4] = test system: Rattus norvegicus; test: In vivo Sterol lowering activity at dose as 0.03 % of the diet.; type: functional; outline: as §1
[5] = test system: Rattus norvegicus; test: In vivo Triglyceride lowering activity at dose as 0.03 % of the diet.; type: functional; outline: as §1
[6] = test system: Rattus norvegicus; test: In vivo triglyceride lowering activity, dosed at 0.10 % of the diet.; type: functional; outline: as §1
[7] = test system: Rattus norvegicus; test: In vivo Sterol lowering activity at dose as 0.10 % of the diet.; type: functional; outline: as §1
[8] = test system: Rattus norvegicus; test: In vivo Triglyceride lowering activity at dose as 0.025 % of the diet; type: functional; outline: as §1
[9] = test system: Rattus norvegicus; test: In vivo triglyceride lowering activity dosed at 0.05 % of the diet; type: functional; outline: as §1
[10] = test system: Rattus norvegicus; test: In vivo Sterol lowering activity at dose as 0.05 % of the diet; type: functional; outline: as §1
[11] = test system: Rattus norvegicus; test: In vivo sterol lowering activity dosed at 0.10 % of the diet; type: functional; outline: as §1
[12] = test system: Rattus norvegicus; test: In vivo Sterol lowering activity at dose as 0.025 % of the diet; type: functional; outline: as §1
[13] = test system: Rattus norvegicus; test: In vivo triglyceride lowering activity dosed at 0.10 % of the diet; type: functional; outline: as §1
[14] = test system: Rattus norvegicus; test: In vivo Triglyceride lowering activity at dose as 0.01 % of the diet; type: functional; outline: as §1
[15] = test system: Rattus norvegicus; test: In vivo triglyceride lowering activity, dosed at 0.03 % of the diet; type: functional; outline: as §1
[16] = test system: Rattus norvegicus; test: In vivo Sterol lowering activity at dose as 0.03 % of the diet; type: functional; outline: as §1

Row | Compound | serum sterol, percent of control [1] [%] | Diet [2] [%] | inhibition [3] [%] | serum sterol level, percent of control [4] [%] | Diet [5] [%] | Diet [6] [%] | serum sterol, percent of control [7] [%] | Diet [8] [%] | Diet [9] [%] | Diet [10] [%] | serum sterol, percent of control [11] [%] | Diet [12] [%] | serum triglycerides, percent of control [13] [%] | Diet [14] [%] | serum triglycerides, percent of control [15] [%] | Diet [16] [%]
1 | O=C(/C=C/c1ccc(Cl)cc1)Nc1ccc(C(=O)O)cc1 | 100 | 94 | 41 | 100 | 109 | 116 | 120 |  |  |  |  |  |  |  |  | 
2 | CCOC(=O)c1ccc(NC(=O)/C=C/c2ccc(Cl)cc2)cc1 | 98 | 104 | 51 | 107 | 110 | 80 | 107 |  |  |  |  |  |  |  |  | 
3 | CCCCCCCC/C=C\CCCCCCCCNc1ccc(C(=O)OCC)cc1 |  |  |  |  |  |  |  | <68 | <57 | 99 | <96 | <95 | 77 |  |  | 
4 | CCCCCCCCCCCCNc1ccc(C(=O)O)cc1 |  |  |  |  |  |  |  |  |  | <80 | <89 | <86 | <32 | <51 | <40 | 
5 | CCCCCCCCCCCCCCCCCCNc1ccc(C(=O)O)cc1 |  |  |  |  |  |  |  | <70 | <71 | 94 | <82 | <86 | <60 |  |  | 
6 | C=CCCCCCCCC/C=C/CCCNc1ccc(C(=O)O)cc1 |  |  |  |  |  |  |  | <71 | 79 | <81 | <80 | <86 | 88 |  |  | 
7 | O=C(O)c1ccc(NCCCc2ccc([N+](=O)[O-])cc2)cc1 | 98 | 78 | 18 | 91 | 75 | 83 | 96 |  |  |  |  |  |  |  |  | 
8 | CCCCCCCCCCCCCNc1ccc(C(=O)O)cc1 |  |  |  |  |  |  |  | <54 | <36 | <87 | <84 | 95 | <60 |  |  | 
9 | CCOC(=O)c1ccc(NC(=O)CCCCCc2ccc(Cl)cc2)cc1 | 93 | 96 | 42 | 101 | 95 | 104 | 99 |  |  |  |  |  |  |  |  | 
10 | Cc1ccc(CCC(=O)Nc2ccc(C(=O)O)cc2)cc1 | 94 | 75 | 0 |  | 97 | 70 | 91 |  |  |  |  |  |  |  |  | 83
11 | CCCCCCCCCC/C=C/CCCNc1ccc(C(=O)O)cc1 |  |  |  |  |  |  |  | 86 | <83 | <82 | <79 | <84 | 83 |  |  | 
12 | O=C(O)c1ccc(N(CCCc2ccc(Cl)cc2)CCCc2ccc(Cl)cc2)cc1 | 98 | 126 | 33 | 84 | 91 | 85 | 98 |  |  |  |  |  |  |  |  | 
13 | CCCCCCCCC/C=C/CCCNc1ccc(C(=O)O)cc1 |  |  |  |  |  |  |  | 85 | 97 | <83 | <79 | <86 | 75 |  |  | 
14 | CCOC(=O)c1ccc(NCCCc2ccccc2F)cc1 | 104 | 106 | 37 | 100 | 116 | 92 | 97 |  |  |  |  |  |  |  |  | 
15 | O=C(O)c1ccc(NCCCc2ccc(F)cc2)cc1 | 83 | 94 | 16 |  | 90 |  | 82 |  |  |  |  |  | 61 |  |  | 82
